{"source": "ChEMBL document CHEMBL4385606", "about": "“3,5,7-Substituted Pyrazolo[4,3- d]pyrimidine Inhibitors of Cyclin-Dependent Kinases and Their Evaluation in Lymphoma Models” (J Med Chem, 2019)", "key": {"[1]": {"molecular_target": "Cyclin-dependent kinase 4/cyclin D1 (Homo sapiens, UniProt P11802)", "sequence (P11802 whole entry, the tested form may be a part)": "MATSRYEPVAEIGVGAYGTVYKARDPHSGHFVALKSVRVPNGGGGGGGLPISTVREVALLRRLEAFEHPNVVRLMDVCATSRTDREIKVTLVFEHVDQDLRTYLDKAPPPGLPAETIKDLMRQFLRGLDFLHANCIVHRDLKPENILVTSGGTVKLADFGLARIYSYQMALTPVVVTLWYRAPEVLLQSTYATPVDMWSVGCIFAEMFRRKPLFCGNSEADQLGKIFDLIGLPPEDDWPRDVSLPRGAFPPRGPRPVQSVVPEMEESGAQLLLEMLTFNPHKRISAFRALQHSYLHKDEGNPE", "sequence (P24385 whole entry, further chain, the tested form may be a part)": "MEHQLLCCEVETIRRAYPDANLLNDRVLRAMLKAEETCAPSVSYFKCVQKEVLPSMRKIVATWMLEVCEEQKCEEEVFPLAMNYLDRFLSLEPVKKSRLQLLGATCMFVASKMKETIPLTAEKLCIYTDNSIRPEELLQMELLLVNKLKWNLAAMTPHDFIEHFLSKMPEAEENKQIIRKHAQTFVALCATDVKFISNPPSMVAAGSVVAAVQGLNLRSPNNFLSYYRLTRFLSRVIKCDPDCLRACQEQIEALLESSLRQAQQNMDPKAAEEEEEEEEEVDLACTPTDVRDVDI", "experiment": "Inhibition of recombinant human N-terminal GST-fused CDK4 (S4 to E303 residues)/cyclin D1 (Q4 to I295 residues) expressed in baculovirus infected Sf9 insect cells using RPPTLSPIPHIPR as substrate measured in presence of [gamma-33P]ATP", "in_short": "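CDK/cyclin complexes tested in triplicate at minimum; IC50 values reported from those replicate determinations.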"}, "U2932": {"test_system": "U2932", "experiment": "Antiproliferative activity against human U2932 cells assessed as growth inhibition measured after 72 hrs by calcein AM dye-based fluorescence assay", "type": "functional, cell-based", "conditions": "U2932, 72 h", "in_short": "(§1)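 Cells exposed in triplicate to six concentrations for 72 h; calcein AM added for 1 h, live-cell fluorescence read at 485/538 nm (ex/em). GI50 taken from dose-response curves.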"}, "TMD8": {"test_system": "TMD8", "experiment": "Antiproliferative activity against human TMD8 cells assessed as growth inhibition measured after 72 hrs by calcein AM dye-based fluorescence assay", "type": "functional, cell-based", "conditions": "TMD8, 72 h", "in_short": "as §1"}, "SU-DHL10": {"test_system": "SU-DHL10", "experiment": "Antiproliferative activity against human SUDHL10 cells assessed as growth inhibition measured after 72 hrs by calcein AM dye-based fluorescence assay", "type": "functional, cell-based", "conditions": "SU-DHL10, 72 h", "in_short": "as §1"}, "Raji": {"test_system": "Raji", "experiment": "Antiproliferative activity against human Raji cells assessed as growth inhibition measured after 72 hrs by calcein AM dye-based fluorescence assay", "type": "functional, cell-based", "in_short": "as §1"}, "RPMI-8226": {"test_system": "RPMI-8226", "experiment": "Antiproliferative activity against human RPMI8226 cells assessed as growth inhibition measured after 72 hrs by calcein AM dye-based fluorescence assay", "type": "functional, cell-based", "conditions": "RPMI-8226, 72 h"}, "HeLa": {"test_system": "HeLa", "experiment": "Antiproliferative activity against human HeLa cells assessed as growth inhibition measured after 72 hrs by calcein AM dye-based fluorescence assay", "type": "functional, cell-based", "in_short": "as §1"}, "HCT-116": {"test_system": "HCT-116", "experiment": "Antiproliferative activity against human HCT116 cells assessed as growth inhibition measured after 72 hrs by calcein AM dye-based fluorescence assay", "type": "functional, cell-based", "conditions": "HCT-116, 72 h", "in_short": "as §1"}, "Homo sapiens [2]": {"species": "Homo sapiens", "experiment": "Induction of apoptosis in human Mino cells assessed as reduction in MCL1 expression at 12.5 nM after 2 to 24 hrs by immunoblotting analysis", "type": "functional, cell-based", "in_short": "(§2)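 Lymphoma cell lines were cultured as the providers instruct and exposed to compound at several doses or for several times. Lysates were run on SDS-PAGE and blotted to nitrocellulose. Blots were blocked, incubated overnight with primary antibodies diluted in PBS with 5% milk and 0.1% Tween 20, then with peroxidase-conjugated secondaries, and detected by chemiluminescence on a CCD camera.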"}, "Homo sapiens [3]": {"species": "Homo sapiens", "experiment": "Induction of apoptosis in human Mino cells assessed as caspase 3 activation at 1.5 to 12.5 nM after 24 hrs by immunoblotting analysis", "type": "functional, cell-based", "in_short": "as §2"}, "Homo sapiens [4]": {"species": "Homo sapiens", "experiment": "Induction of apoptosis in human Mino cells assessed as caspase 7 activation at 1.5 to 12.5 nM after 24 hrs by immunoblotting analysis", "type": "functional, cell-based", "in_short": "as §2"}, "[5]": {"molecular_target": "Cyclin-dependent kinase 7 (Homo sapiens) (UniProt P50613)", "sequence (P50613 whole entry, the tested form may be a part)": "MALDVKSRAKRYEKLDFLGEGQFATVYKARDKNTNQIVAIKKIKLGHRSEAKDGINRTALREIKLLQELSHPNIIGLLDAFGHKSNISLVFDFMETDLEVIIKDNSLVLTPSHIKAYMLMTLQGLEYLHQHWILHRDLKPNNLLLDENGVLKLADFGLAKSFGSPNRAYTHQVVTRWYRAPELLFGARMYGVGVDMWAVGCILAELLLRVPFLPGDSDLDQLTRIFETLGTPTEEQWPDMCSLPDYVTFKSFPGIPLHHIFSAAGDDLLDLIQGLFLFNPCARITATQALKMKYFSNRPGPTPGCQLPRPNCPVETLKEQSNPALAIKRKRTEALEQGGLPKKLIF", "experiment": "Inhibition of CDK7 in human Mino cells assessed as decrease in phosphorylation of RNA polymerase 2 C-terminal domain at Ser 2 residue at 12.5 nM by immunoblotting analysis", "type": "cell-based", "conditions": "TDE = time-dependent effect", "in_short": "(§3)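 MINO lymphoma cells were treated at 12.5 nM, with time points over 24 h. Lysates were separated by SDS-PAGE and blotted to nitrocellulose. Phospho-RNA polymerase II CTD (Ser2, Ser5) and phospho-Rb (Ser608, Ser780) were probed with primary antibodies overnight and peroxidase-conjugated secondaries. Detection was by chemiluminescence on a CCD camera.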"}, "[6]": {"molecular_target": "Cyclin-dependent kinase 7 (Homo sapiens) (UniProt P50613)", "experiment": "Inhibition of CDK7 in human Mino cells assessed as decrease in phosphorylation of RNA polymerase 2 C-terminal domain at Ser 5 residue at 12.5 nM by immunoblotting analysis", "type": "cell-based", "conditions": "TDE = time-dependent effect", "in_short": "as §3"}, "[7]": {"molecular_target": "Cyclin-dependent kinase 2 (Homo sapiens) (UniProt P24941)", "experiment": "Inhibition of CDK2 in human Mino cells assessed as decrease in phosphorylation of Rb at Ser 608 residue at 12.5 nM by immunoblotting analysis", "type": "cell-based", "conditions": "TDE = time-dependent effect", "in_short": "as §3"}, "[8]": {"molecular_target": "Cyclin-dependent kinase 7 (Homo sapiens) (UniProt P50613)", "experiment": "Inhibition of CDK7 in human Mino cells assessed as decrease in phosphorylation of Rb at Ser 608 residue at 12.5 nM by immunoblotting analysis", "type": "cell-based", "conditions": "TDE = time-dependent effect", "in_short": "as §3"}, "[9]": {"molecular_target": "Cyclin-dependent kinase 9 (Homo sapiens) (UniProt P50750)", "sequence (P50750 whole entry)": "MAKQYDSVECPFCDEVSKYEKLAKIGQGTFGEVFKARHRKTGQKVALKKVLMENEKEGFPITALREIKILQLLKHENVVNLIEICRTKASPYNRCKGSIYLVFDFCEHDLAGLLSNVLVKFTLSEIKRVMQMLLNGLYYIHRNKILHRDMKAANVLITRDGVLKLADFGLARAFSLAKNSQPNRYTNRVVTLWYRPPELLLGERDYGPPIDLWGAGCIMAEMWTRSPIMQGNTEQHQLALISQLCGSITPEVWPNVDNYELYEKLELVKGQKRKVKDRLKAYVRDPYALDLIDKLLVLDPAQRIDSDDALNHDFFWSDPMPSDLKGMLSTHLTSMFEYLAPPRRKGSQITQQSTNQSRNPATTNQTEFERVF", "experiment": "Inhibition of CDK9 in human Mino cells assessed as decrease in phosphorylation of Rb at Ser 608 residue at 12.5 nM by immunoblotting analysis", "type": "cell-based", "conditions": "TDE = time-dependent effect", "in_short": "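MINO lymphoma cells exposed to 12.5 nM for up to 24 h (time course). Lysates separated by SDS-PAGE, transferred to nitrocellulose, probed overnight with specific primary antibodies diluted in PBS with 5% milk and 0.1% Tween 20, then peroxidase-conjugated secondaries; chemiluminescence imaged with a CCD camera.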"}, "Mus musculus [10]": {"test_system": "Mus musculus", "experiment": "Ex vivo antitumor activity against human Mino cells xenografted NSG mouse assessed as down regulation of MCL1 expression at 5 to 10 mg/kg, iv measured after 24 hrs by immunoblotting analysis", "type": "functional, organism-based", "in_short": "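NSG mice bearing palpable s.c. tumors received a single i.v. dose (5 or 10 mg/kg) and were euthanized after 24 h. Excised tumors were filtered through 45 µm nylon mesh, lysed and run on SDS-PAGE, transferred to nitrocellulose, probed overnight with primary antibodies in PBS with 5% milk and 0.1% Tween 20, then peroxidase secondaries, with chemiluminescent detection.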"}, "Mus musculus [11]": {"test_system": "Mus musculus", "experiment": "Ex vivo antitumor activity against patient derived VFN-M1 cells xenografted NSG mouse assessed as increase in cleaved caspase 9 expression at 10 mg/kg, iv measured after 24 hrs by immunoblotting analysis", "type": "functional, organism-based", "in_short": "(§4)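 Female NSG mice, 8-12 weeks old, implanted s.c. with lymphoma cells. Once tumors were palpable, mice received a single tail-vein i.v. dose (5 or 10 mg/kg) of compound dissolved in PBS. Mice were euthanized 24 h later. Tumors were excised, filtered through 45 µm nylon mesh and lysed, then proteins were analysed by immunoblotting.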"}, "Maver1": {"test_system": "Maver1", "experiment": "Induction of apoptosis in human Maver1 cells assessed as activation of caspase-7 at 1.5 to 12.5 nM after 24 hrs by immunoblot analysis", "type": "functional, cell-based", "in_short": "as §2"}, "Mus musculus [12]": {"test_system": "Mus musculus", "experiment": "Ex vivo antitumor activity against human UPF1H cells xenografted NSG mouse assessed as increase in cleaved caspase 7 expression at 5 to 10 mg/kg, iv measured after 24 hrs by immunoblotting analysis", "type": "functional, organism-based", "in_short": "as §4"}, "Mus musculus [13]": {"test_system": "Mus musculus", "experiment": "Ex vivo antitumor activity against human UPF1H cells xenografted NSG mouse assessed as increase in cleaved caspase 9 expression at 5 to 10 mg/kg, iv measured after 24 hrs by immunoblotting analysis", "type": "functional, organism-based", "in_short": "as §4"}, "Mus musculus [14]": {"test_system": "Mus musculus", "experiment": "Ex vivo antitumor activity against human Mino cells xenografted NSG mouse decrease in phosphorylation of RNA polymerase 2 C-terminal domain at Ser 2 residue at 5 to 10 mg/kg, iv measured after 24 hrs by immunoblotting analysis", "type": "functional, organism-based", "in_short": "as §4"}, "Mus musculus [15]": {"test_system": "Mus musculus", "experiment": "Ex vivo antitumor activity against patient derived VFN-M1 cells xenografted NSG mouse assessed as down regulation of MCL1 expression at 10 mg/kg, iv measured after 24 hrs by immunoblotting analysis"}, "Homo sapiens [16]": {"test_system": "Homo sapiens", "experiment": "Antitumor activity against human HBL2 cells xenografted in NSG mouse assessed as inhibition of tumor growth at 10 mg/kg, iv administered daily measured every day during compound dosing by caliper method"}}, "note": "Active and inactive are the calls of the source. The rule behind the calls is not given here.", "data": [{"compound": "CC(C)c1n[nH]c2c(NCc3ccc(-c4ccccn4)cc3)nc(SCCN)nc12", "values": [{"measurement": "IC50", "setting": "[1]", "result": 0.603, "unit": "µM"}, {"measurement": "GI50", "setting": "U2932", "result": 0.03, "unit": "µM"}, {"measurement": "IC50", "setting": "U2932", "result": 0.03, "unit": "µM"}, {"measurement": "GI50", "setting": "TMD8", "result": 0.012, "unit": "µM"}, {"measurement": "IC50", "setting": "TMD8", "result": 0.012, "unit": "µM"}, {"measurement": "GI50", "setting": "SU-DHL10", "result": 0.017, "unit": "µM"}, {"measurement": "IC50", "setting": "SU-DHL10", "result": 0.017, "unit": "µM"}, {"measurement": "GI50", "setting": "Raji", "result": 0.038, "unit": "µM"}, {"measurement": "IC50", "setting": "Raji", "result": 0.038, "unit": "µM"}, {"measurement": "GI50", "setting": "RPMI-8226", "result": 0.0216, "unit": "µM"}, {"measurement": "GI50", "setting": "HeLa", "result": 0.0216, "unit": "µM"}, {"measurement": "IC50", "setting": "HeLa", "result": 0.017, "unit": "µM"}, {"measurement": "GI50", "setting": "HCT-116", "result": 0.0216, "unit": "µM"}, {"measurement": "IC50", "setting": "HCT-116", "result": 0.022, "unit": "µM"}, {"measurement": "Activity", "setting": "Homo sapiens [2]", "result": "Active"}, {"measurement": "Activity", "setting": "Homo sapiens [3]", "result": "Active"}, {"measurement": "Activity", "setting": "Homo sapiens [4]", "result": "Active"}, {"measurement": "inhibition", "setting": "[5]", "result": "Tde"}, {"measurement": "inhibition", "setting": "[6]", "result": "Tde"}, {"measurement": "inhibition", "setting": "[7]", "result": "Tde"}, {"measurement": "inhibition", "setting": "[8]", "result": "Tde"}, {"measurement": "inhibition", "setting": "[9]", "result": "Tde"}, {"measurement": "Activity", "setting": "Mus musculus [10]", "result": "Active"}, {"measurement": "Activity", "setting": "Mus musculus [11]", "result": "Active"}, {"measurement": "Activity", "setting": "Maver1", "result": "Active"}, {"measurement": "Activity", "setting": "Mus musculus [12]", "result": "Active"}, {"measurement": "Activity", "setting": "Mus musculus [13]", "result": "Active"}, {"measurement": "Activity", "setting": "Mus musculus [14]", "result": "Active"}, {"measurement": "Activity", "setting": "Mus musculus [15]", "result": "Active"}, {"measurement": "TGI", "setting": "Homo sapiens [16]", "result": "Active"}]}]}
